Measurements published in ChEMBL document CHEMBL3286101, “Probing of primed and unprimed sites of calpains: Design, synthesis and evaluation of epoxysuccinyl-peptide derivatives as selective inhibitors” (Eur J Med Chem, 2014).
Peptide text beside a SMILES is read from it. * marks the point of attachment. X4 = CC(C)C[C@H](NC(=O)[C@@H]1O[C@H]1C(=O)*)C(=O)N[C@@H](Cc1c[nH]c2ccccc12)C(=O)N[C@H](C(N)=O)[C@@H](C)O; X5 = CC(C)C[C@H](NC(=O)[C@H]1O[C@@H]1C(=O)*)C(=O)N[C@@H](Cc1c[nH]c2ccccc12)C(=O)N[C@H](C(N)=O)[C@@H](C)O; X3 = C[C@@H](O)[C@H](NC(=O)[C@@H]1CCCN1C(=O)[C@@H](NC(=O)[C@H]1O[C@@H]1C(=O)*)[C@@H](C)O)C(N)=O; X9 = C[C@@H](O)[C@H](NC(=O)[C@@H]1CCCN1C(=O)[C@@H](NC(=O)[C@@H]1O[C@H]1C(=O)*)[C@@H](C)O)C(N)=O; X10 = CC(C)C[C@H](NC(=O)[C@@H]1O[C@H]1C(=O)*)C(=O)N[C@@H](CO)C(=O)N[C@H](C(N)=O)[C@@H](C)O; X1 = CC(C)C[C@H](NC(=O)[C@H]1O[C@@H]1C(=O)*)C(=O)N1CCC[C@H]1C(=O)N[C@H](C(N)=O)[C@@H](C)O; X2 = CC(C)C[C@H](NC(=O)[C@@H]1O[C@H]1C(=O)*)C(=O)N1CCC[C@H]1C(=O)N[C@H](C(N)=O)[C@@H](C)O; X6 = CC(C)C[C@H](NC(=O)[C@H]1O[C@@H]1C(=O)*)C(=O)N[C@@H](CO)C(=O)N[C@H](C(N)=O)[C@@H](C)O; X7 = CC(C)[C@H](NC(=O)[C@@H]1O[C@H]1C(=O)*)C(=O)N1CCC[C@H]1C(=O)N[C@H](C(N)=O)[C@@H](C)O; X8 = CC(C)[C@H](NC(=O)[C@H]1O[C@@H]1C(=O)*)C(=O)N1CCC[C@H]1C(=O)N[C@H](C(N)=O)[C@@H](C)O

What was measured:
[1] = Inhibition of rat calpain-2 large subnit/truncated small subunit expressed in Escherichia coli using Suc-LY-AMC as substrate by fluorescence assay
Method in brief: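 Rat calpain 2 is made from its 80-kDa large subunit and 21-kDa truncated small subunit, expressed in E. coli, purified on HisTrap and dialyzed into calpain buffer (10 mM HEPES, 150 mM NaCl, 1 mM EDTA, pH 7.5). The reaction starts when 0.2 μM enzyme is added to 100 µM Suc-LY-AMC, 3 mM Ca2+ and inhibitor at various concentrations. Fluorescence is read at 380/460 nm. Triplicates; mean ± S.D.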

[2] = target: T1, Calpain-1 catalytic subunit (Homo sapiens, UniProt P07384); test: Inhibition of calpain-1 (unknown origin) using Suc-LY-AMC as substrate by fluorescence assay
T1 sequence (P07384 whole entry): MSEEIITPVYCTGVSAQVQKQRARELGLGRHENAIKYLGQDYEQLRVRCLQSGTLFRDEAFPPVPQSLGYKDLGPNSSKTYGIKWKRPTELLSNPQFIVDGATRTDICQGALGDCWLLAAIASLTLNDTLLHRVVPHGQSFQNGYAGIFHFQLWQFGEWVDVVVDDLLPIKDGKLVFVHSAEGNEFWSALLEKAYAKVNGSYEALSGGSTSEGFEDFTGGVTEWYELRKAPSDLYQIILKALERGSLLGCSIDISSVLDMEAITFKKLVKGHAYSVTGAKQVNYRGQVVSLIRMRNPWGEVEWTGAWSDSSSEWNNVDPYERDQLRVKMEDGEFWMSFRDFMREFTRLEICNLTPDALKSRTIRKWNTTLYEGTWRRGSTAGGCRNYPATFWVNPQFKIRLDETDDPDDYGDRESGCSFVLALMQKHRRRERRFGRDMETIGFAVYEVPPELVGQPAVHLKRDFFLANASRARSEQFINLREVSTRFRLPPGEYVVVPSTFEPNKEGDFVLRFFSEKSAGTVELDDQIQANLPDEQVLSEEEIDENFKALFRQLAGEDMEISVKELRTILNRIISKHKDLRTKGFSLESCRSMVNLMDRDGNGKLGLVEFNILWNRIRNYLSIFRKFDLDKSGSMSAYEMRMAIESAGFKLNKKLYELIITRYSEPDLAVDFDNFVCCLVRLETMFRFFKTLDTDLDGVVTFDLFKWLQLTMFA
Method in brief: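 Human erythrocyte calpain 1 at 0.5 μM starts the reaction, added to 100 µM Suc-LY-AMC, 3 mM Ca2+ and inhibitor at various concentrations in 50 µL calpain buffer (10 mM HEPES, 150 mM NaCl, 1 mM EDTA, pH 7.5). Fluorescence is followed at 380/460 nm. Triplicate experiments; mean ± S.D.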

[3] = Retention time of the compound by RP-HPLC analysis; type: physicochemical
Method in brief: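 Analytical RP-HPLC on a C18 column (150 × 4.6 mm, 5 μm, 100 Å). Eluent A is 0.1% TFA in water and eluent B is 0.1% TFA in acetonitrile–water 80:20. Gradient runs 0% B for 2 min, then to 90% B at 22 min, at 1 mL/min and ambient temperature. Detection at 220 nm.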

Cathepsin B = Cathepsin B (Homo sapiens, UniProt P07858); test: Inhibition of cathepsin B (unknown origin) using substrate-3 as substrate by fluorescence assay
Method in brief: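 Human liver cathepsin B is activated in 0.25 mM MES containing 10 mM DTE. The reaction starts when it is added at 0.7 nM to 100 μM Z-Arg-AMC with inhibitor at various concentrations in 0.25 mM MES, pH 5.0. Fluorescence is followed at 380/460 nm. Triplicates; mean ± S.D.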

[4] = Selectivity ratio of Ki for cathepsin B (unknown origin) to Ki for rat calpain-2

Ki [2] [µM]	Retention_time [3] [min]	Ki (Cathepsin B) [µM]	Ratio Ki [4]	Retention time [3] [min]	SMILES	Ki [1] [µM]
23.7	11.1	> 50	–	–	CC(C)C[C@H](NC(=O)[C@H]1O[C@@H]1C(=O)N[C@@H](CCCNC(=N)N)C(=O)N1CCC[C@H]1C(=O)N1CCC[C@H]1C(=O)N1CCC[C@H]1C(=O)N[C@@H](CO)C(N)=O)C(=O)N1CCC[C@H]1C(=O)N[C@H](C(N)=O)[C@@H](C)O (X1-RPPPS-NH2)	17.9
12.5	12.5	> 50	–	–	CC(C)C[C@H](NC(=O)[C@H]1O[C@@H]1C(=O)N[C@@H](CO)C(=O)N1CCC[C@H]1C(=O)N1CCC[C@H]1C(=O)N1CCC[C@H]1C(=O)N[C@@H](CO)C(N)=O)C(=O)N1CCC[C@H]1C(=O)N[C@H](C(N)=O)[C@@H](C)O (X1-SPPPS-NH2)	> 50
> 100	10.8	> 100	–	–	CC(C)C[C@H](NC(=O)[C@H]1O[C@@H]1C(=O)N[C@@H](CO)C(=O)N[C@@H](CCC(N)=O)C(=O)N1CCC[C@H]1C(=O)N1CCC[C@H]1C(=O)N[C@@H](CO)C(N)=O)C(=O)N1CCC[C@H]1C(=O)N[C@H](C(N)=O)[C@@H](C)O (X1-SQPPS-NH2)	> 100
> 100	12	> 100	–	–	CC(C)C[C@H](NC(=O)[C@H]1O[C@@H]1C(=O)N[C@@H](CO)C(=O)N[C@@H](CO)C(=O)N1CCC[C@H]1C(=O)N1CCC[C@H]1C(=O)N[C@@H](CO)C(N)=O)C(=O)N1CCC[C@H]1C(=O)N[C@H](C(N)=O)[C@@H](C)O (X1-SSPPS-NH2)	> 100
8.38	11	12.1	–	–	CC(C)C[C@H](NC(=O)[C@H]1O[C@@H]1C(=O)N[C@H](C(=O)N1CCC[C@H]1C(=O)N1CCC[C@H]1C(=O)N1CCC[C@H]1C(=O)N[C@@H](CO)C(N)=O)[C@@H](C)O)C(=O)N1CCC[C@H]1C(=O)N[C@H](C(N)=O)[C@@H](C)O (X1-TPPPS-NH2)	> 50
26.3	11.1	> 100	–	–	CC(C)C[C@H](NC(=O)[C@@H]1O[C@H]1C(=O)N[C@@H](CCCNC(=N)N)C(=O)N1CCC[C@H]1C(=O)N1CCC[C@H]1C(=O)N1CCC[C@H]1C(=O)N[C@@H](CO)C(N)=O)C(=O)N1CCC[C@H]1C(=O)N[C@H](C(N)=O)[C@@H](C)O (X2-RPPPS-NH2)	> 50
> 100	10.9	> 50	–	–	CC(C)C[C@H](NC(=O)[C@@H]1O[C@H]1C(=O)N[C@@H](CO)C(=O)N1CCC[C@H]1C(=O)N1CCC[C@H]1C(=O)N1CCC[C@H]1C(=O)N[C@@H](CO)C(N)=O)C(=O)N1CCC[C@H]1C(=O)N[C@H](C(N)=O)[C@@H](C)O (X2-SPPPS-NH2)	> 50
> 100	10.7	> 100	–	–	CC(C)C[C@H](NC(=O)[C@@H]1O[C@H]1C(=O)N[C@@H](CO)C(=O)N[C@@H](CCC(N)=O)C(=O)N1CCC[C@H]1C(=O)N1CCC[C@H]1C(=O)N[C@@H](CO)C(N)=O)C(=O)N1CCC[C@H]1C(=O)N[C@H](C(N)=O)[C@@H](C)O (X2-SQPPS-NH2)	> 100
> 100	11.9	> 100	–	–	CC(C)C[C@H](NC(=O)[C@@H]1O[C@H]1C(=O)N[C@@H](CO)C(=O)N[C@@H](CO)C(=O)N1CCC[C@H]1C(=O)N1CCC[C@H]1C(=O)N[C@@H](CO)C(N)=O)C(=O)N1CCC[C@H]1C(=O)N[C@H](C(N)=O)[C@@H](C)O (X2-SSPPS-NH2)	> 100
> 50	12.3	> 50	11.8	–	CC(C)C[C@H](NC(=O)[C@@H]1O[C@H]1C(=O)N[C@H](C(=O)N1CCC[C@H]1C(=O)N1CCC[C@H]1C(=O)N1CCC[C@H]1C(=O)N[C@@H](CO)C(N)=O)[C@@H](C)O)C(=O)N1CCC[C@H]1C(=O)N[C@H](C(N)=O)[C@@H](C)O (X2-TPPPS-NH2)	4.24
> 100	9.7	> 100	–	–	C[C@@H](O)[C@H](NC(=O)[C@@H]1CCCN1C(=O)[C@@H](NC(=O)[C@H]1O[C@@H]1C(=O)N[C@@H](CO)C(=O)N1CCC[C@H]1C(=O)N1CCC[C@H]1C(=O)N1CCC[C@H]1C(=O)N[C@@H](CO)C(N)=O)[C@@H](C)O)C(N)=O (X3-SPPPS-NH2)	> 100
3.7	13.2	4.45	–	–	CC(C)C[C@H](NC(=O)[C@@H]1O[C@H]1C(=O)N[C@@H](CO)C(=O)N1CCC[C@H]1C(=O)N1CCC[C@H]1C(=O)N1CCC[C@H]1C(=O)N[C@@H](CO)C(N)=O)C(=O)N[C@@H](Cc1c[nH]c2ccccc12)C(=O)N[C@H](C(N)=O)[C@@H](C)O (X4-SPPPS-NH2)	21.4
17.1	–	5	–	12.5	CC(C)C[C@H](NC(=O)[C@H]1O[C@@H]1C(=O)N[C@@H](CO)C(=O)N1CCC[C@H]1C(=O)N1CCC[C@H]1C(=O)N1CCC[C@H]1C(=O)N[C@@H](CO)C(N)=O)C(=O)N[C@@H](Cc1c[nH]c2ccccc12)C(=O)N[C@H](C(N)=O)[C@@H](C)O (X5-SPPPS-NH2)	4.05
21.9	10.3	> 50	–	–	CC(C)C[C@H](NC(=O)[C@H]1O[C@@H]1C(=O)N[C@@H](CO)C(=O)N1CCC[C@H]1C(=O)N1CCC[C@H]1C(=O)N1CCC[C@H]1C(=O)N[C@@H](CO)C(N)=O)C(=O)N[C@@H](CO)C(=O)N[C@H](C(N)=O)[C@@H](C)O (X6-SPPPS-NH2)	14.3
> 50	10.2	> 100	–	–	CC(C)[C@H](NC(=O)[C@@H]1O[C@H]1C(=O)N[C@@H](CO)C(=O)N1CCC[C@H]1C(=O)N1CCC[C@H]1C(=O)N1CCC[C@H]1C(=O)N[C@@H](CO)C(N)=O)C(=O)N1CCC[C@H]1C(=O)N[C@H](C(N)=O)[C@@H](C)O (X7-SPPPS-NH2)	> 100
> 50	10.7	> 100	–	–	CC(C)[C@H](NC(=O)[C@H]1O[C@@H]1C(=O)N[C@@H](CO)C(=O)N1CCC[C@H]1C(=O)N1CCC[C@H]1C(=O)N1CCC[C@H]1C(=O)N[C@@H](CO)C(N)=O)C(=O)N1CCC[C@H]1C(=O)N[C@H](C(N)=O)[C@@H](C)O (X8-SPPPS-NH2)	29.2
> 100	9.1	–	–	–	C[C@@H](O)[C@H](NC(=O)[C@@H]1CCCN1C(=O)[C@@H](NC(=O)[C@@H]1O[C@H]1C(=O)N[C@@H](CO)C(=O)N1CCC[C@H]1C(=O)N1CCC[C@H]1C(=O)N1CCC[C@H]1C(=O)N[C@@H](CO)C(N)=O)[C@@H](C)O)C(N)=O (X9-SPPPS-NH2)	–
30.8	10.2	–	–	–	CC(C)C[C@H](NC(=O)[C@@H]1O[C@H]1C(=O)N[C@@H](CO)C(=O)N1CCC[C@H]1C(=O)N1CCC[C@H]1C(=O)N1CCC[C@H]1C(=O)N[C@@H](CO)C(N)=O)C(=O)N[C@@H](CO)C(=O)N[C@H](C(N)=O)[C@@H](C)O (X10-SPPPS-NH2)	–
